Data published in paper PMC12700136 (Journal of medicinal chemistry, 2025).

What follows are molecules tested against ClpP (Homo sapiens, UniProt Q16740) (assay: Thermal shift assay). Conditions: MDA-MB-468 lysates, heated at 67 °C, WB.
Type: binding
How it was run: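 Test compound at increasing concentrations added to 10 μg MDA-MB-468 lysate, 15 min at 23 °C. Heated 67 °C for 3 min, precipitated 3 min at 23 °C, spun 14,000 rpm, 20 min, 4 °C. Soluble ClpP detected by anti-ClpP immunoblot against unheated and no-compound controls; quantified as mean ± SD of two independent experiments.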

ClpP, sequence (Q16740 57-277): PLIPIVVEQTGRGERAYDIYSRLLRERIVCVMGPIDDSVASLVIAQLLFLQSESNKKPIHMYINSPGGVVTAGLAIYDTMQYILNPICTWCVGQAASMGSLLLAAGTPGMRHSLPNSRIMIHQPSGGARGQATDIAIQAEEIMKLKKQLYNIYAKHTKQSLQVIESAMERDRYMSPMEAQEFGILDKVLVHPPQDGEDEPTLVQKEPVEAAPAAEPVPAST

Structure (SMILES) | ClpP binding/stabilization by TSA (comparison in words)
NCCCCCc1cc(C(F)(F)F)ccc1CN1C(=O)C2=C(CCN(Cc3ccccc3)C2)N2CCN=C12 [Compound 1, 4-(2-(5-Aminopentyl)-4-(trifluoromethyl)benzyl)-7-benzyl-2,4,6,7,8,9-hexahydroimidazo[1,2-a]pyrido[3,4-e]pyrimidin-5(1H)-one] | marginally improved binding to ClpP compared to ONC212
NCCCCCc1cc(F)ccc1CN1C(=O)C2=C(CCN(Cc3ccccc3)C2)N2CCN=C12 [Compound 3, 4-(2-(5-Aminopentyl)-4-fluorobenzyl)-7-benzyl-2,4,6,7,8,9-hexahydroimidazo[1,2-a]pyrido[3,4-e]pyrimidin-5(1H)-one] | weaker ClpP binding
CC(=O)NCCCCCc1cc(C(F)(F)F)ccc1CN1C(=O)C2=C(CCN(Cc3ccccc3)C2)N2CCN=C12 [Compound 5, N-(5-(2-((7-Benzyl-5-oxo-1,2,6,7,8,9-hexahydroimidazo[1,2-a]pyrido[3,4-e]pyrimidin-4(5H)-yl)methyl)-5-(trifluoromethyl)-phenyl)pentyl)acetamide] | much reduced binding to ClpP
CC(=O)NCCCCCc1cc(C(F)(F)F)ccc1CN1C(=O)C2=C(CCN(Cc3cccc(C#N)c3)C2)N2CCN=C12 [Compound 6, N-(5-(2-((7-(3-Cyanobenzyl)-5-oxo-1,2,6,7,8,9-hexahydroimidazo[1,2-a]pyrido[3,4-e]pyrimidin-4(5H)-yl)-methyl)-5-(trifluoromethyl)phenyl)pentyl)acetamide] | much reduced binding to ClpP
CN(C)CCCCCc1cc(C(F)(F)F)ccc1CN1C(=O)C2=C(CCN(Cc3cccc(C#N)c3)C2)N2CCN=C12 [Compound 7, 3-((4-(2-(5-(Dimethylamino)pentyl)-4-(trifluoromethyl)-benzyl)-5-oxo-1,2,4,5,8,9-hexahydroimidazo[1,2-a]pyrido[3,4-e]pyrimidin-7(6H)-yl)methyl)benzonitrile] | recovered to the same level as that of compound 2
CNC(=O)CN(C)CCCCCc1cc(C(F)(F)F)ccc1CN1C(=O)C2=C(CCN(Cc3cccc(C#N)c3)C2)N2CCN=C12 [Compound 8, 2-((5-(2-((7-(3-Cyanobenzyl)-5-oxo-1,2,6,7,8,9-hexahydroimidazo[1,2-a]pyrido[3,4-e]pyrimidin-4(5H)-yl)-methyl)-5-(trifluoromethyl)phenyl)pentyl)(methyl)amino)-N-methylacetamide] | recovered to the same level as that of compound 2
CC(=O)NCCOc1cc(C(F)(F)F)ccc1CN1C(=O)C2=C(CCN(Cc3cccc(C#N)c3)C2)N2CCN=C12 [Compound 10, N-(2-(2-((7-(3-Cyanobenzyl)-5-oxo-1,2,6,7,8,9-hexahydroimidazo[1,2-a]pyrido[3,4-e]pyrimidin-4(5H)-yl)-methyl)-5-(trifluoromethyl)phenoxy)ethyl)acetamide] | decreased ClpP binding compared to 9 but similar to ONC212

Same assay, conditions: TSA, MDA-MB-468 lysates

Structure (SMILES) | improvement in ClpP binding compared to ONC212 and compound 1
N#Cc1cccc(CN2CCC3=C(C2)C(=O)N(Cc2ccc(C(F)(F)F)cc2CCCCCN)C2=NCCN23)c1 [Compound 2, 3-((4-(2-(5-Aminopentyl)-4-(trifluoromethyl)benzyl)-5-oxo-1,2,4,5,8,9-hexahydroimidazo[1,2-a]pyrido[3,4-e]pyrimidin-7(6H)-yl)methyl)benzonitrile] | approximately 2 fold
